ChEMBL document CHEMBL3272198, “Preparation and in vitro antifungal activities of some quinolizidine derived hemiaminals and beta-tert-amino sulfides” (1976)
Active and inactive are the calls of the source. The calls are words filed in the database; no cut-off is given here.

How the values were obtained:
Blastomyces dermatitidis [1] = assay: Antifungal activity against Blastomyces dermatitidis Gilchrist & Stokes isolate 1099 at 20 ug/ml after 2 weeks (reference value: 27 mm); type: functional; details: Gilchrist & Stokes isolate 1099, 336 h, read-out: DIZ
Histoplasma capsulatum [2] = assay: Antifungal activity against Histoplasma capsulatum Darling isolate 1106 at 20 ug/ml after 3 weeks (reference value: 31 mm); type: functional; details: Darling isolate 1106, 504 h, read-out: DIZ
Histoplasma capsulatum [3] = assay: Antifungal activity against Histoplasma capsulatum Darling isolate 1106 at 100 ug/ml after 3 weeks (reference value: 31 mm); type: functional
Histoplasma capsulatum [4] = assay: Antifungal activity against Histoplasma capsulatum Darling isolate 1098 at 40 ug/ml after 3 weeks (reference value: 28 mm); type: functional; details: Darling isolate 1098, 504 h, read-out: DIZ
Blastomyces dermatitidis [5] = assay: Antifungal activity against Blastomyces dermatitidis Gilchrist & Stokes isolate 1107 at 20 ug/ml after 3 weeks (reference value: 40 mm); type: functional; details: Gilchrist & Stokes isolate 1107, 504 h, read-out: DIZ
Blastomyces dermatitidis [6] = assay: Antifungal activity against Blastomyces dermatitidis Gilchrist & Stokes isolate 1107 at 80 ug/ml after 2 weeks (reference value: 35 mm); type: functional; details: Gilchrist & Stokes isolate 1107, 336 h, read-out: DIZ
How it was run: (§1)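 Mycelial phase grown on Sabouraud dextrose agar at 25°C. Agar pH was set to 6 before the test solution was added and was 5.0-5.5 after. Test solutions contained HOAc and Me2SO, and solvent and blank controls were included. Each quadrant was center-inoculated with a 2 × 2 mm piece of a 2-week-old mycelial culture. Colony diameter was measured weekly for 3 weeks and reported as total increments (mm). Duplicates were run.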

Histoplasma capsulatum [7] = assay: Antifungal activity against Histoplasma capsulatum Darling isolate 1106 at 80 ug/ml after 1 week (reference value: 14 mm); type: functional
Blastomyces dermatitidis [8] = assay: Antifungal activity against Blastomyces dermatitidis Gilchrist & Stokes isolate 1099 at 10 ug/ml after 1 week (reference value: 14 mm); type: functional; details: Gilchrist & Stokes isolate 1099, 168 h, read-out: DIZ; how it was run: as §1
Blastomyces dermatitidis [9] = assay: Antifungal activity against Blastomyces dermatitidis Gilchrist & Stokes isolate 1107 at 20 ug/ml after 2 weeks (reference value: 35 mm); type: functional; details: Gilchrist & Stokes isolate 1107, 336 h, read-out: DIZ
Blastomyces dermatitidis [10] = assay: Antifungal activity against Blastomyces dermatitidis Gilchrist & Stokes isolate 1107 at 40 ug/ml after 1 week (reference value: 20 mm); type: functional
Trichophyton rubrum = assay: Antifungal activity against Trichophyton rubrum Castellani Sab.1112 at 40 to 80 ug/ml after 2 weeks; type: functional, organism-based
How it was run: (§2)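 Compound in aqueous HOAc/Me2SO was filter-sterilized and mixed into melted (50°) Sabouraud dextrose agar. Agar pH was 7.0-7.5 before addition and 6.0-6.5 after, giving final levels of 10-100 μg/ml. Quadrant plates were center-inoculated with a 2 × 2 mm piece of a 2-week-old mycelial culture, sealed and kept at 25°C. Colony expansion was measured weekly, with solvent and blank controls, in duplicate.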

Blastomyces dermatitidis [11] = assay: Antifungal activity against Blastomyces dermatitidis Gilchrist & Stokes isolate 1099 at 60 ug/ml after 2 weeks (reference value: 27 mm); type: functional; details: Gilchrist & Stokes isolate 1099, 336 h, read-out: DIZ; how it was run: as §1
Histoplasma capsulatum [12] = assay: Antifungal activity against Histoplasma capsulatum Darling isolate 1098 at 60 ug/ml after 1 week (reference value: 12 mm); type: functional
Blastomyces dermatitidis [13] = assay: Antifungal activity against Blastomyces dermatitidis Gilchrist & Stokes isolate 1099 at 40 ug/ml after 1 week (reference value: 14 mm); type: functional
Blastomyces dermatitidis [14] = assay: Antifungal activity against Blastomyces dermatitidis Gilchrist & Stokes isolate 1099 at 10 ug/ml after 3 weeks (reference value: 34 mm); type: functional; details: Gilchrist & Stokes isolate 1099, 504 h, read-out: DIZ; how it was run: as §1
Histoplasma capsulatum [15] = assay: Antifungal activity against Histoplasma capsulatum Darling isolate 1106 at 10 ug/ml after 3 weeks (reference value: 31 mm); type: functional; details: Darling isolate 1106, 504 h, read-out: DIZ
Histoplasma capsulatum [16] = assay: Antifungal activity against Histoplasma capsulatum Darling isolate 1098 at 80 ug/ml after 3 weeks (reference value: 28 mm); type: functional
Histoplasma capsulatum [17] = assay: Antifungal activity against Histoplasma capsulatum Darling isolate 1098 at 20 ug/ml after 3 weeks (reference value: 28 mm); type: functional; details: Darling isolate 1098, 504 h, read-out: DIZ
Blastomyces dermatitidis [18] = assay: Antifungal activity against Blastomyces dermatitidis Gilchrist & Stokes isolate 1099 at 80 ug/ml after 1 week (reference value: 14 mm); type: functional
Histoplasma capsulatum [19] = assay: Antifungal activity against Histoplasma capsulatum Darling isolate 1106 at 100 ug/ml after 1 week (reference value: 14 mm); type: functional
Blastomyces dermatitidis [20] = assay: Antifungal activity against Blastomyces dermatitidis Gilchrist & Stokes isolate 1099 at 40 ug/ml after 2 weeks (reference value: 27 mm); type: functional; details: Gilchrist & Stokes isolate 1099, 336 h, read-out: DIZ; how it was run: as §1
Blastomyces dermatitidis [21] = assay: Antifungal activity against Blastomyces dermatitidis Gilchrist & Stokes isolate 1107 at 10 ug/ml after 2 weeks (reference value: 35 mm); type: functional; details: Gilchrist & Stokes isolate 1107, 336 h, read-out: DIZ; how it was run: as §1
Blastomyces dermatitidis [22] = assay: Antifungal activity against Blastomyces dermatitidis Gilchrist & Stokes isolate 1099 at 20 ug/ml after 3 weeks (reference value: 34 mm); type: functional; details: Gilchrist & Stokes isolate 1099, 504 h, read-out: DIZ
Histoplasma capsulatum [23] = assay: Antifungal activity against Histoplasma capsulatum Darling isolate 1098 at 100 ug/ml after 1 week (reference value: 12 mm); type: functional
Histoplasma capsulatum [24] = assay: Antifungal activity against Histoplasma capsulatum Darling isolate 1106 at 60 ug/ml after 1 week (reference value: 14 mm); type: functional
Blastomyces dermatitidis [25] = assay: Antifungal activity against Blastomyces dermatitidis Gilchrist & Stokes isolate 1107 at 80 ug/ml after 1 week (reference value: 20 mm); type: functional
Blastomyces dermatitidis [26] = assay: Antifungal activity against Blastomyces dermatitidis Gilchrist & Stokes isolate 1099 at 60 ug/ml after 3 weeks (reference value: 34 mm); type: functional; details: Gilchrist & Stokes isolate 1099, 504 h, read-out: DIZ; how it was run: as §1
Histoplasma capsulatum [27] = assay: Antifungal activity against Histoplasma capsulatum Darling isolate 1106 at 60 ug/ml after 3 weeks (reference value: 31 mm); type: functional
Blastomyces dermatitidis [28] = assay: Antifungal activity against Blastomyces dermatitidis Gilchrist & Stokes isolate 1107 at 20 ug/ml after 1 week (reference value: 20 mm); type: functional; details: Gilchrist & Stokes isolate 1107, 168 h, read-out: DIZ; how it was run: as §1
Histoplasma capsulatum [29] = assay: Antifungal activity against Histoplasma capsulatum Darling isolate 1098 at 40 ug/ml after 1 week (reference value: 12 mm); type: functional; details: Darling isolate 1098, 168 h, read-out: DIZ
Blastomyces dermatitidis [30] = assay: Antifungal activity against Blastomyces dermatitidis Gilchrist & Stokes isolate 1107 at 60 ug/ml after 1 week (reference value: 20 mm); type: functional
Histoplasma capsulatum [31] = assay: Antifungal activity against Histoplasma capsulatum Darling isolate 1106 at 10 ug/ml after 2 weeks (reference value: 25 mm); type: functional; details: Darling isolate 1106, 336 h, read-out: DIZ
Sporotrichum = assay: Antifungal activity against Sporotrichum schenckii Hektoen & Perkins (1109) at 40 to 80 ug/ml after 2 weeks; type: functional, organism-based; how it was run: as §2
Blastomyces dermatitidis [32] = assay: Antifungal activity against Blastomyces dermatitidis Gilchrist & Stokes isolate 1107 at 40 ug/ml after 3 weeks (reference value: 40 mm); type: functional; details: Gilchrist & Stokes isolate 1107, 504 h, read-out: DIZ; how it was run: as §1
Histoplasma capsulatum [33] = assay: Antifungal activity against Histoplasma capsulatum Darling isolate 1098 at 100 ug/ml after 3 weeks (reference value: 28 mm); type: functional

With `C[C@@H]1CC[C@@H](c2ccoc2)N2C(O)[C@@](C)(Sc3ccccc3)CC[C@@H]12` (stereo not given in full) the zone of inhibition at 20 µg/mL (Blastomyces dermatitidis [1]) was 14 mm, the zone of inhibition at 20 µg/mL (Histoplasma capsulatum [2]) was 15 mm and the Activity (Histoplasma capsulatum [3]) was “Active”. For the same compound, the zone of inhibition at 40 µg/mL (Histoplasma capsulatum [4]) was 13 mm, the zone of inhibition at 20 µg/mL (Blastomyces dermatitidis [5]) was 22 mm and the zone of inhibition at 80 µg/mL (Blastomyces dermatitidis [6]) was 3 mm. The Activity (Histoplasma capsulatum [7]) was “Active”, the zone of inhibition at 10 µg/mL (Blastomyces dermatitidis [8]) was 12 mm and the zone of inhibition at 20 µg/mL (Blastomyces dermatitidis [9]) was 18 mm. The Activity (Blastomyces dermatitidis [10]) was “inactive”, the “diameter of the inhibition zone (DIZ)” value (Trichophyton rubrum) was “Active” and the zone of inhibition at 60 µg/mL (Blastomyces dermatitidis [11]) was 6 mm. The Activity (Histoplasma capsulatum [12]) was “Active”, the Activity (Blastomyces dermatitidis [13]) was “inactive” and the zone of inhibition at 10 µg/mL (Blastomyces dermatitidis [14]) was 27 mm. The zone of inhibition at 10 µg/mL (Histoplasma capsulatum [15]) was 25 mm, the Activity (Histoplasma capsulatum [16]) was “Active” and the zone of inhibition at 20 µg/mL (Histoplasma capsulatum [17]) was 18 mm. The Activity (Blastomyces dermatitidis [18]) was “Active”, the Activity (Histoplasma capsulatum [19]) was “Active” and the zone of inhibition at 40 µg/mL (Blastomyces dermatitidis [20]) was 10 mm. For the same compound, the zone of inhibition at 10 µg/mL (Blastomyces dermatitidis [21]) was 26 mm, the zone of inhibition at 20 µg/mL (Blastomyces dermatitidis [22]) was 18 mm and the Activity (Histoplasma capsulatum [23]) was “Active”. For the same compound, the Activity (Histoplasma capsulatum [24]) was “Active”, the Activity (Blastomyces dermatitidis [25]) was “Active” and the zone of inhibition at 60 µg/mL (Blastomyces dermatitidis [26]) was 9 mm. The Activity (Histoplasma capsulatum [27]) was “Active”, the zone of inhibition at 20 µg/mL (Blastomyces dermatitidis [28]) was 7 mm and the zone of inhibition at 40 µg/mL (Histoplasma capsulatum [29]) was 6 mm. The Activity (Blastomyces dermatitidis [30]) was “Active”, the zone of inhibition at 10 µg/mL (Histoplasma capsulatum [31]) was 19 mm and the “diameter of the inhibition zone (DIZ)” value (Sporotrichum) was “Active”. For the same compound, the zone of inhibition at 40 µg/mL (Blastomyces dermatitidis [32]) was 18 mm and the Activity (Histoplasma capsulatum [33]) was “Active”.
